Assay results reported in article PMC11410293 (Journal of hepatology, 2022).

Experiments:
[1] = tested on: cells from PDX283; assay: viability of cells isolated from PDX283 tumor, in vitro; type: cell-based, human; conditions: concentrations up to 16 μM
[2] = tested on: CCA patient-derived xenografts; conditions: cited from earlier work
[3] = tested on: PDX283 tumors; assay: pharmacodynamics in PDX283 tumors; type: in vivo, NOD/SCID mice; conditions: CA3-treated mice, qRT-PCR
[4] = tested on: PDX283 tumors; assay: PDX283 xenograft tumor growth; type: in vivo, NOD/SCID mice; conditions: 1 mg/kg/mouse intraperitoneal 3 times per week for 3 weeks
Summary of the method: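 Female NOD/SCID mice aged 6–8 weeks carried flank implants of the human CCA tumor. Dosing began once tumors were palpable (>25 mm³). Tumor growth was followed.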

[5] = tested on: HuCCT-1 reporter cells; assay: luminescent reporter of TEAD-dependent transcription; type: cell-based

In the case of `CCN1C(=O)N(c2c(F)c(OC)cc(OC)c2F)Cc2cnc3[nH]c(CN4CCOCC4)cc3c21` [pemigatinib], the “sensitivity of PDX283 cells” value [1] is reported as “resistance”.

In the case of `Cc1nc(Nc2ncc(C(=O)Nc3c(C)cccc3Cl)s2)cc(N2CCN(CCO)CC2)n1` [dasatinib], the “in vivo growth of CCA patient-derived xenografts” value [2] is listed as “inhibited”.

For `O=S(=O)(c1ccc2c(c1)C(=NO)c1cc(S(=O)(=O)N3CCCCC3)ccc1-2)N1CCCCC1` [CA3], the “YAP target gene expression in tumors” value [3] was “Inhibition” and the “growth of PDX283 tumors” value [4] was “significantly decreased”.

For Verteporfin, the “global TEAD-dependent transcription” value [5] was “decreased”.
